Measurements as given in ChEMBL document CHEMBL1821722, “Design, synthesis and biological evaluation of novel desmuramyldipeptide analogs” (Eur J Med Chem, 2011).

Experiments:
THP-1 [1] = test: Cytotoxicity against human THP1 cells assessed as LDH release at 20.2 uM; type: cell-based; details: thp-1, 20.2 µM
Method in brief: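 LDH leakage into the medium used as the cytotoxicity read-out, taken at the highest concentration tested.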

PBMC [2] = test: Cytotoxicity against human PBMC assessed as LDH release at 20.2 uM; type: cell-based
THP-1 [3] = test: Toxicity in human THP1 cells assessed TNF-alpha release at 20.2 uM after 24 hrs by sandwich ELISA; type: cell-based; details: thp-1, 24 h
Method in brief: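 THP-1 in supplemented RPMI 1640 co-incubated 24 h with 20.2 µM compound and 1 ng/ml LPS, DMSO ≤0.2%. TNF-α release expressed as % of the LPS-only response, mean ± SD of 6 samples, Mann-Whitney U test.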

THP-1 [4] = test: Immunomodulatory effect in human THP1 cells assessed as increase in LPS-induced TNF-alpha release at 20.2 uM after 24 hrs by sandwich ELISA relative to LPS; type: functional
Method in brief: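 THP-1 cells at 10⁶ cells/ml in RPMI 1640 with 10% heat-inactivated FCS. Co-incubated 24 h with compound (0.2–200 µM) plus E. coli 0127:B8 LPS 1 ng/ml, DMSO vehicle ≤0.2% final. TNF-α in supernatant expressed as % of LPS-induced release, mean ± SD of 6 samples.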

PBMC [5] = test: Immunomodulatory effect in human PBMC cells assessed as decrease in LPS-induced IL-6 release at 20.2 uM after 18 hrs by flow cytometry analysis relative to LPS; type: functional; set-up: scale not given: the % may be the effect or the level left
Method in brief: (§1)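 Human PBMC isolated from healthy-donor buffy coats on a Ficoll-Paque gradient. Cultured in RPMI 1640 with 10% heat-inactivated FCS, 2 mM L-glutamine and 50 µM 2-mercaptoethanol. 0.5 × 10⁶ cells exposed to 20.2 µM compound plus 10 ng/ml LPS, DMSO ≤0.1%, for 18 h at 37 °C in 5% CO₂. Supernatant cytokines measured by flow cytometric bead assay. Values are % of LPS alone, mean ± SD of 4 samples, two donors.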

PBMC [6] = test: Immunomodulatory effect in human PBMC cells assessed as decrease in LPS-induced IL-8a release at 20.2 uM after 18 hrs by flow cytometry analysis relative to LPS; type: functional; set-up: scale not given: the % may be the effect or the level left; method in brief: as §1
PBMC [7] = test: Immunomodulatory effect in human PBMC cells assessed as LPS-induced IL1-beta release at 20.2 uM after 18 hrs by flow cytometry analysis relative to LPS; type: functional; method in brief: as §1
PBMC [8] = test: Immunomodulatory effect in human PBMC cells assessed as decrease in LPS-induced IL-10 release at 20.2 uM after 18 hrs by flow cytometry analysis relative to LPS; type: functional; set-up: scale not given: the % may be the effect or the level left; method in brief: as §1
PBMC [9] = test: Immunostimulatory effect in human PBMC cells assessed as increase in […]/ionomycin-induce IL-10 release at 20.2 uM after 18 hrs by flow cytometry analysis relative to PMA and ionomycin; type: functional
Method in brief: (§2)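 PBMC prepared from donor buffy coat on Ficoll-Paque and kept in supplemented RPMI 1640. Cells (0.5 × 10⁶) given 20.2 µM compound with PMA 3.33 ng/ml and ionomycin 500 nM (final) for 18 h at 37 °C, 5% CO₂. Supernatant IL-1β, IL-6, IL-8, IL-10 and TNF-α read by flow cytometry. Expressed relative to PMA/ionomycin alone, mean ± SD of 4 samples, two donors.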

PBMC [10] = test: Immunostimulatory effect in human PBMC cells assessed as increase in […]/ionomycin-induce IL-6 release at 20.2 uM after 18 hrs by flow cytometry analysis relative to PMA and ionomycin; type: functional; method in brief: as §2
PBMC [11] = test: Immunostimulatory effect in human PBMC cells assessed as increase in […]/ionomycin-induce IL1-beta release at 20.2 uM after 18 hrs by flow cytometry analysis relative to PMA and ionomycin; type: functional; method in brief: as §2
PBMC [12] = test: Immunomodulatory effect in human PBMC cells assessed as increase in LPS-induced TNFalpha release at 20.2 uM after 18 hrs by flow cytometry analysis relative to LPS; type: functional; method in brief: as §1
PBMC [13] = test: Immunostimulatory effect in human PBMC cells assessed as increase in […]/ionomycin-induce TNFalpha release at 20.2 uM after 18 hrs by flow cytometry analysis relative to PMA and ionomycin; type: functional; method in brief: as §2
PBMC [14] = test: Immunostimulatory effect in human PBMC cells assessed as increase in […]/ionomycin-induce IL-8a release at 20.2 uM after 18 hrs by flow cytometry analysis relative to PMA and ionomycin; type: functional; method in brief: as §2
PBMC [15] = test: Immunomodulatory effect in human PBMC cells assessed as increase in LPS-induced IL-10 release at 20.2 uM after 18 hrs by flow cytometry analysis relative to LPS; type: functional; method in brief: as §1
PBMC [16] = test: Immunomodulatory effect in human PBMC cells assessed as increase in LPS-induced IL-8a release at 20.2 uM after 18 hrs by flow cytometry analysis relative to LPS; type: functional; method in brief: as §1
PBMC [17] = test: Immunomodulatory effect in human PBMC cells assessed as increase in LPS-induced IL-6 release at 20.2 uM after 18 hrs by flow cytometry analysis relative to LPS; type: functional; method in brief: as §1

SMILES | Activity (THP-1 [1]) | Activity (PBMC [2]) | Activity (THP-1 [3]) | Activity (THP-1 [4]) [%] | Activity (PBMC [5]) [%] | Activity (PBMC [6]) [%] | Activity (PBMC [7]) [%] | Activity (PBMC [8]) [%] | Activity (PBMC [9]) [%] | Activity (PBMC [10]) [%] | Activity (PBMC [11]) [%] | Activity (PBMC [12]) [%] | Activity (PBMC [13]) [%] | Activity (PBMC [14]) [%] | Activity (PBMC [15]) [%] | Activity (PBMC [16]) [%] | Activity (PBMC [17]) [%]
C[C@H](NC(=O)C1CCCN2C1c1ccccc1S2(=O)=O)C(=O)N[C@H](CCC(=O)O)C(=O)O (stereo partly drawn) | Non-toxic | Non-toxic | Non-toxic | 110.5 | – | – | – | – | – | – | – | – | – | – | – | – | –
C[C@H](NC(=O)COCCN1C(=O)c2ccccc2S1(=O)=O)C(=O)N[C@H](CCC(=O)O)C(=O)O | Non-toxic | Non-toxic | Non-toxic | 117 | 86 | 89.5 | 85 | 65.5 | 116 | 91 | 112 | 104 | 124 | 104 | – | – | –
CCOC(=O)CC[C@@H](NC(=O)[C@H](C)NC(=O)C1=C2c3ccccc3S(=O)(=O)N2CCC1)C(N)=O | Non-toxic | Non-toxic | Non-toxic | 122 | – | – | 95 | – | 82.5 | 139.5 | 406 | 122.5 | 142 | 134 | 105.5 | 94.5 | 120
C[C@H](NC(=O)CCCCN1C(=O)c2ccccc2S1(=O)=O)C(=O)N[C@H](CCC(=O)O)C(N)=O | Non-toxic | Non-toxic | Non-toxic | 114 | – | – | 106 | – | 84.5 | 81 | 91.5 | 108.5 | 96 | 103 | 98 | 97.5 | 109
C[C@@H](NC(=O)CCCCN1C(=O)c2ccccc2S1(=O)=O)C(=O)N[C@@H](CCC(=O)O)C(N)=O | Non-toxic | Non-toxic | Non-toxic | 91 | – | – | – | – | – | – | – | – | – | – | – | – | –
C[C@H](NC(=O)CCNC(=O)c1cc2ccccc2[nH]1)c1noc(CCC(=O)O)n1 | Non-toxic | Non-toxic | Non-toxic | 113.4 | – | – | – | – | – | – | – | – | – | – | – | – | –
C[C@@H](NC(=O)CCCCN1C(=O)c2ccccc2S1(=O)=O)C(=O)N[C@H](CCC(=O)O)C(N)=O | Non-toxic | Non-toxic | Non-toxic | 115.3 | – | – | – | – | – | – | – | – | – | – | – | – | –
